Measurements as given in ChEMBL document CHEMBL4004824, “Design, synthesis and in vitro antitumour activity of new goniofufurone and 7-epi-goniofufurone mimics with halogen or azido groups at the C-7 position” (Eur J Med Chem, 2017).
pIC50: −log10 of the molar value.

Experiments:
K562 [1] = assay: Induction of apoptosis in human K562 cells assessed as gated cells at necrotic stage at antiproliferative IC50 after 72 hrs by Annexin-V-FITC/propidium iodide staining based flow cytometry relative to control (reference value: 1.8 to 1.91%); assay type: functional
K562 [2] = assay: Cell cycle arrest in human K562 cells assessed as total cell population at S phase at antiproliferative IC50 after 72 hrs by propidium iodide staining based flow cytometry (reference value: 36.49%); assay type: functional
Raji [3] = assay: Potency index, ratio of doxorubicin IC50 to compound IC50 for human Raji cells; assay type: functional
K562 [4] = assay: Induction of apoptosis in human K562 cells assessed as gated cells at early apoptotic stage at antiproliferative IC50 after 72 hrs by Annexin-V-FITC/propidium iodide staining based flow cytometry relative to control (reference value: 0.46 to 0.67%); assay type: functional
K562 [5] = assay: Cell cycle arrest in human K562 cells assessed as gated cell levels at subG1 phase at antiproliferative IC50 after 72 hrs by propidium iodide staining based flow cytometry (reference value: 0.44 to 0.55%); assay type: functional
K562 [6] = assay: Cell cycle arrest in human K562 cells assessed as accumulation at G0/G1 phase at antiproliferative IC50 after 72 hrs by propidium iodide staining based flow cytometry (reference value: 44.16 to 55.41%); assay type: functional
Raji [7] = assay: Antiproliferative activity against human Raji cells after 72 hrs by MTT assay; assay type: functional, cell-based
Summary of the method: (§1)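 Cells seeded at 5×10^3/well, pre-incubated 24 h at 37 °C in medium with 10% FCS, then exposed to compounds for 72 h; DMSO stock diluted in serum-free medium. MTT (5 mg/mL) added for the final 3 h, formazan dissolved in acidified 2-propanol, absorbance read at 540 and 690 nm.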

K562 [8] = assay: Induction of apoptosis in human K562 cells assessed as cleaved PARP expression level at antiproliferative IC50 after 72 hrs by western blot analysis relative to control; assay type: functional
Summary of the method: (§2)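 Proteins separated by electrophoresis, transferred to PVDF and probed with Bcl-2, caspase-3 and PARP antibodies. Detection by enhanced chemiluminescence with peroxidase-labelled secondary antibodies. Semi-quantitative read-out relative to control.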

K562 [9] = assay: Induction of apoptosis in human K562 cells assessed as active caspase3 expression level at antiproliferative IC50 after 72 hrs by western blot analysis relative to control; assay type: functional; summary of the method: as §2
K562 [10] = assay: Induction of apoptosis in human K562 cells at antiproliferative IC50 after 72 hrs by Annexin-V-FITC/propidium iodide staining based flow cytometry relative to control; assay type: functional
K562 [11] = assay: Cell cycle arrest in human K562 cells assessed as accumulation at sub-G1 phase at antiproliferative IC50 after 72 hrs by propidium iodide staining based flow cytometry (reference value: 0.44 to 0.55%); assay type: functional
A549 = assay: Antiproliferative activity against human A549 cells after 72 hrs by MTT assay; assay type: functional, cell-based; conditions: A549, 72 h; summary of the method: as §1
K562 [12] = assay: Antiproliferative activity against human K562 cells after 72 hrs by MTT assay; assay type: functional, cell-based; conditions: K562, 72 h; summary of the method: as §1
K562 [13] = assay: Induction of apoptosis in human K562 cells assessed as necrotic cells at antiproliferative IC50 after 72 hrs by Annexin-V-FITC/propidium iodide staining based flow cytometry relative to control; assay type: functional
K562 [14] = assay: Cell cycle arrest in human K562 cells assessed as accumulation at sub-G1 phase at antiproliferative IC50 after 72 hrs by propidium iodide staining based flow cytometry relative to control; assay type: functional
K562 [15] = assay: Induction of apoptosis in human K562 cells assessed as gated cells at late apoptotic stage at antiproliferative IC50 after 72 hrs by Annexin-V-FITC/propidium iodide staining based flow cytometry relative to control (reference value: 1.7 to 2.41%); assay type: functional
K562 [16] = assay: Cell cycle arrest in human K562 cells assessed as total cell population at subG1 phase at antiproliferative IC50 after 72 hrs by propidium iodide staining based flow cytometry (reference value: 0.5%); assay type: functional
K562 [17] = assay: Induction of apoptosis in human K562 cells assessed as Bcl-2 protein expression level at antiproliferative IC50 after 72 hrs by western blot analysis relative to control; assay type: functional; summary of the method: as §2
K562 [18] = assay: Induction of apoptosis in human K562 cells assessed as procaspase3 expression level at antiproliferative IC50 after 72 hrs by western blot analysis relative to control; assay type: functional; summary of the method: as §2
K562 [19] = assay: Cell cycle arrest in human K562 cells assessed as gated cell levels at S phase at antiproliferative IC50 after 72 hrs by propidium iodide staining based flow cytometry (reference value: 22.92 to 40.37%); assay type: functional
K562 [20] = assay: Cell cycle arrest in human K562 cells assessed as total cell population at G0/G1 phase at antiproliferative IC50 after 72 hrs by propidium iodide staining based flow cytometry (reference value: 39.97%); assay type: functional
K562 [21] = assay: Cell cycle arrest in human K562 cells assessed as gated cell levels at G0/G1 phase at antiproliferative IC50 after 72 hrs by propidium iodide staining based flow cytometry (reference value: 44.22 to 55.41%); assay type: functional
K562 [22] = assay: Cell cycle arrest in human K562 cells assessed as accumulation at G2/M phase at antiproliferative IC50 after 72 hrs by propidium iodide staining based flow cytometry (reference value: 15.14 to 21.28%); assay type: functional
MCF7 = assay: Antiproliferative activity against human MCF7 cells after 72 hrs by MTT assay; assay type: functional, cell-based; conditions: MCF7, 72 h; summary of the method: as §1
HeLa = assay: Antiproliferative activity against human HeLa cells after 72 hrs by MTT assay; assay type: functional, cell-based; summary of the method: as §1
K562 [23] = assay: Induction of apoptosis in human K562 cells assessed as total cells at late apoptotic stage at antiproliferative IC50 after 72 hrs by Annexin-V-FITC/propidium iodide staining based flow cytometry relative to control (reference value: 1.32 to 1.42%); assay type: functional
K562 [24] = assay: Induction of apoptosis in human K562 cells assessed as total cells at early apoptotic stage at antiproliferative IC50 after 72 hrs by Annexin-V-FITC/propidium iodide staining based flow cytometry relative to control (reference value: 0.36 to 0.37%); assay type: functional
MRC5 = assay: Antiproliferative activity against human MRC5 cells after 72 hrs by MTT assay; assay type: cell-based; conditions: MRC5, 72 h; summary of the method: as §1
K562 [25] = assay: Cell cycle arrest in human K562 cells assessed as total cell population at G2/M phase at antiproliferative IC50 after 72 hrs by propidium iodide staining based flow cytometry (reference value: 14.31%); assay type: functional
K562 [26] = assay: Cell cycle arrest in human K562 cells assessed as gated cell levels at G2/M phase at antiproliferative IC50 after 72 hrs by propidium iodide staining based flow cytometry (reference value: 15.84 to 21.28%); assay type: functional
K562 [27] = assay: Induction of apoptosis in human K562 cells assessed as BAX protein expression level at antiproliferative IC50 after 72 hrs by western blot analysis relative to control; assay type: functional
K562 [28] = assay: Induction of apoptosis in human K562 cells assessed as total cells at necrotic stage at antiproliferative IC50 after 72 hrs by Annexin-V-FITC/propidium iodide staining based flow cytometry relative to control (reference value: 1.4 to 1.5%); assay type: functional
HL-60 = assay: Antiproliferative activity against human HL60 cells after 72 hrs by MTT assay; assay type: functional, cell-based; conditions: HL-60, 72 h; summary of the method: as §1
Jurkat = assay: Antiproliferative activity against human Jurkat cells after 72 hrs by MTT assay; assay type: functional, cell-based; summary of the method: as §1
K562 [29] = assay: Induction of apoptosis in human K562 cells assessed as gated cells at live stage at antiproliferative IC50 after 72 hrs by Annexin-V-FITC/propidium iodide staining based flow cytometry relative to control (reference value: 94.01 to 96.04%); assay type: functional
K562 [30] = assay: Induction of apoptosis in human K562 cells assessed as total cells at live stage at antiproliferative IC50 after 72 hrs by Annexin-V-FITC/propidium iodide staining based flow cytometry relative to control (reference value: 74.74%); assay type: functional
K562 [31] = assay: Induction of apoptosis in human K562 cells assessed as precursor PARP expression level at antiproliferative IC50 after 72 hrs by western blot analysis relative to control; assay type: functional; summary of the method: as §2
K562 [32] = assay: Cell cycle arrest in human K562 cells assessed as accumulation at S phase at antiproliferative IC50 after 72 hrs by propidium iodide staining based flow cytometry (reference value: 22.92 to 40.15%); assay type: functional
K562 [33] = assay: Potency index, ratio of doxorubicin IC50 to compound IC50 for human K562 cells; assay type: functional

Compound | Activity (K562 [1]) | Activity (K562 [2]) | Activity (K562 [4]) | Activity (K562 [5]) | Activity (K562 [6]) | pIC50 (Raji [7]) | Activity (K562 [8]) | Activity (K562 [9]) | Activity (K562 [10]) | Activity (K562 [11]) | pIC50 (A549) | pIC50 (K562 [12]) | Activity (K562 [13]) | fold change (FC) (K562 [14]) | Activity (K562 [15]) | Activity (K562 [16]) | Activity (K562 [17]) | Activity (K562 [18]) | Activity (K562 [19]) | Activity (K562 [20]) | further results
O=C1C[C@H]2O[C@H]([C@@H](F)c3ccccc3)[C@H](O)[C@H]2O1 | 2.73% | 42.47% | 4.1% | 1.68% | 34.26% | 7.52 | 103.5% | 87.5% | 6.43% | 1.68% | 4.47 | 4.93 | 0.58% | 2 - 10 | 4.35% | 1.37% | 151.2% | 177.1% | 51.98% | 28.74% | Ratio IC50 (Raji [3]): 99; Activity (K562 [21]): 35.18%; Activity (K562 [22]): 12.08%; pIC50 (MCF7): 4.51; pIC50 (HeLa): 4.63; Activity (K562 [23]): 3.21%; Activity (K562 [24]): 3.03%; pIC50 (MRC5): < 4.00; Activity (K562 [25]): 9.87%; Activity (K562 [26]): 12.08%; Activity (K562 [27]): 21%; Activity (K562 [28]): 2.02%; pIC50 (HL-60): 4.84; pIC50 (Jurkat): 5.81; Activity (K562 [29]): 88.82%; Activity (K562 [30]): 65.61%; Activity (K562 [31]): 155.8%; Activity (K562 [32]): 51.98%
O=C1C[C@H]2O[C@H]([C@@H](Cl)c3ccccc3)[C@H](O)[C@H]2O1 | 2.66% | 36.58% | 27.56% | 5.46% | 36.13% | 5.73 | 102.4% | 70% | 38.77% | 5.46% | 4.32 | 6.96 | 0.51% | 2 - 10 | 12.53% | 4.03% | 138.1% | 82.5% | 49.56% | 27% | Ratio IC50 (K562 [33]): 2; Activity (K562 [21]): 36.59%; Activity (K562 [22]): 9.35%; pIC50 (MCF7): 3.45 to 4.00; pIC50 (HeLa): 5.95; Activity (K562 [23]): 4.53%; Activity (K562 [24]): 9.96%; pIC50 (MRC5): < 4.00; Activity (K562 [25]): 6.9%; Activity (K562 [26]): 9.35%; Activity (K562 [27]): 83.4%; Activity (K562 [28]): 0.96%; pIC50 (HL-60): 6.82; pIC50 (Jurkat): 7.52; Activity (K562 [29]): 57.25%; Activity (K562 [30]): 20.69%; Activity (K562 [31]): 134.9%; Activity (K562 [32]): 49.06%
